Activity calls are given as the source filed them. No cut-off for these calls is given here.
Key:
[1] = Protein binding in dog plasma at 5 uM incubated for 6 hrs by red equilibrium dialysis based LC-MS/MS analysis; assay type: ADME, cell-free, Canis lupus familiaris; settings: read-out: PPB (converted)
[2] = AUC (infinity) in dog at 1 mg/kg, iv or po; assay type: ADME, organism-based, Canis lupus familiaris; settings: in vivo
How it was run: (§1)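 Separate intravenous and oral PK studies, each dosed at 1 mg/kg. Plasma AUC was extrapolated to infinity and reported in µM*h. Half-life and oral bioavailability were derived from the same studies.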

[3] = Clearance in cynomolgus monkey plasma at 1 mg/kg, iv or po; assay type: ADME, organism-based, Macaca fascicularis
Mus musculus [4] = assay: In vivo inhibition of IRAK4 in R848-induced C57BL/6 mouse assessed as IFN alpha levels at 1.2 mg/kg, po administered as nanosuspension at 1 hr prior to R848 challenge and measured after 1 hr by ELISA relative to control; assay type: functional; parameters: scale not given: the % may be the effect or the level left
How it was run: (§2)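 C57 black 6 mice were given vehicle or compound as a nanosuspension in MCT (0.5% methyl-cellulose/0.2% tween-80) across a dose range, 1 h before TLR7/8 agonist R848 (resiquimod) stimulation. Blood was drawn 1 h after R848, which is 2 h after compound. Plasma IFNα was measured by ELISA against vehicle-treated, R848-stimulated animals. Plasma drug levels were taken at the same time.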

[5] = Half life in mouse at 1 mg/kg, iv or po; assay type: ADME, organism-based; settings: in vivo
Mus musculus [6] = assay: In vivo inhibition of IRAK4 in R848-induced C57BL/6 mouse assessed as IFN alpha levels at 11.1 mg/kg, po administered as nanosuspension at 1 hr prior to R848 challenge and measured after 1 hr by ELISA relative to control; assay type: functional; parameters: scale not given: the % may be the effect or the level left; how it was run: as §2
[7] = target: T1, Interleukin-1 receptor-associated kinase 4 (Homo sapiens, UniProt Q9NWZ3); assay: Inhibition of recombinant full-length N-terminal His6-tagged human IRAK4 expressed in baculovirus expression system using H-KKARFSRFAGSSPSQSSMVAR peptide as substrate after 90 mins by fluorescence polarisation assay
T1 sequence (Q9NWZ3 whole entry): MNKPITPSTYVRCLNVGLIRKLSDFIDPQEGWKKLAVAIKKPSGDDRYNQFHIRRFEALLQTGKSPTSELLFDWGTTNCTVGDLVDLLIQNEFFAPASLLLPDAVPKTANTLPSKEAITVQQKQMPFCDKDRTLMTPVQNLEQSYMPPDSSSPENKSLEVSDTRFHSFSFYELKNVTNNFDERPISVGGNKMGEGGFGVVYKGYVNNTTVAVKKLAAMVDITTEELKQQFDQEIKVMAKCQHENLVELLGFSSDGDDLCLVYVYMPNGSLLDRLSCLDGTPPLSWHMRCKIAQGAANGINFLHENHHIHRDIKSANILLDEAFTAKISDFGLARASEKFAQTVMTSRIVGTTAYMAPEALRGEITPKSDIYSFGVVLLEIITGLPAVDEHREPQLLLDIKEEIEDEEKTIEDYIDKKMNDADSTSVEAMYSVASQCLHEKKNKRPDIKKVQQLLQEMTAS

[8] = AUC (infinity) in rat at 1 mg/kg, iv or po; assay type: ADME, organism-based; settings: in vivo; how it was run: as §1
[9] = Half life in cynomolgus monkey at 1 mg/kg, iv or po; assay type: ADME, organism-based, Macaca fascicularis; settings: in vivo
[10] = Clearance in dog plasma at 1 mg/kg, iv or po; assay type: ADME, organism-based, Canis lupus familiaris
[11] = Volume of distribution at steady state in dog at 1 mg/kg, iv or po; assay type: ADME, organism-based, Canis lupus familiaris; settings: in vivo, read-out: Vdss
[12] = AUC (infinity) in mouse at 1 mg/kg, iv or po; assay type: ADME, organism-based; settings: in vivo
[13] = Oral bioavailability in rat at 1 mg/kg; assay type: ADME, organism-based; settings: in vivo
Mus musculus [14] = assay: In vivo inhibition of IRAK4 in R848-induced C57BL/6 mouse assessed as IFN alpha levels at 33.3 mg/kg, po administered as nanosuspension at 1 hr prior to R848 challenge and measured after 1 hr by ELISA relative to control; assay type: functional; parameters: scale not given: the % may be the effect or the level left; how it was run: as §2
[15] = Oral bioavailability in mouse at 1 mg/kg; assay type: ADME, organism-based; settings: in vivo
Mus musculus [16] = assay: In vivo inhibition of IRAK4 in R848-induced po dosed C57BL/6 mouse assessed as inhibition of TNFalpha secretion administered as nanosuspension at 1 hr prior to R848 challenge and measured after 1 hr by ELISA; assay type: functional, organism-based
How it was run: (§3)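 C57 black 6 mice dosed with vehicle or nanosuspension in 0.5% methyl-cellulose/0.2% tween-80 across a dose range 1 h before stimulation with TLR7/8 agonist R848; blood sampled 1 h after R848 (2 h post-dose). Plasma IFNα, IL-6 and TNFα measured, IFNα by ELISA; compound plasma levels also determined.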

[17] = AUC (infinity) in cynomolgus monkey at 1 mg/kg, iv or po; assay type: ADME, organism-based, Macaca fascicularis; settings: in vivo; how it was run: as §1
[18] = Half life in dog at 1 mg/kg, iv or po; assay type: ADME, organism-based, Canis lupus familiaris; settings: in vivo
[19] = Volume of distribution at steady state in rat at 1 mg/kg, iv or po; assay type: ADME, organism-based; settings: in vivo, read-out: Vdss
[20] = Volume of distribution at steady state in cynomolgus monkey at 1 mg/kg, iv or po; assay type: ADME, organism-based, Macaca fascicularis; settings: in vivo, read-out: Vdss
[21] = Oral bioavailability in cynomolgus monkey at 1 mg/kg; assay type: ADME, organism-based, Macaca fascicularis; settings: in vivo
[22] = target: T1, Interleukin-1 receptor-associated kinase 4
[23] = Volume of distribution at steady state in mouse at 1 mg/kg, iv or po; assay type: ADME, organism-based; settings: in vivo, read-out: Vdss
[24] = Protein binding in rat plasma at 5 uM incubated for 6 hrs by red equilibrium dialysis based LC-MS/MS analysis; assay type: ADME, cell-free; settings: read-out: PPB (converted)
Mus musculus [25] = assay: In vivo inhibition of IRAK4 in R848-induced C57BL/6 mouse assessed as IFN alpha levels at 3.7 mg/kg, po administered as nanosuspension at 1 hr prior to R848 challenge and measured after 1 hr by ELISA relative to control; assay type: functional; parameters: scale not given: the % may be the effect or the level left; how it was run: as §2
[26] = Clearance in rat plasma at 1 mg/kg, iv or po; assay type: ADME, organism-based
[27] = Apparent permeability across apical to basolateral side in dog MDCKI cells at 10 uM measured after 60 to 180 mins by lucifer yellow dye based LC-MS/MS analysis; assay type: ADME, cell-based, Canis lupus familiaris; settings: MDCK
How it was run: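 Apical-to-basolateral permeability measured in Madin–Darby canine kidney (MDCK) cell monolayers; reported in ×10–6 cm/s.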

Mus musculus [28] = assay: In vivo inhibition of IRAK4 in R848-induced C57BL/6 mouse assessed as inhibition of TNF alpha secretion at 3 mg/kg, po administered as nanosuspension at 1 hr prior to R848 challenge and measured after 1 hr by ELISA; assay type: functional, organism-based; how it was run: as §3
Mus musculus [29] = assay: In vivo inhibition of IRAK4 in R848-induced C57BL/6 mouse assessed as IL6 level at 100 mg/kg, po administered as nanosuspension at 1 hr prior to R848 challenge and measured after 1 hr by ELISA relative to control; assay type: functional; parameters: scale not given: the % may be the effect or the level left
How it was run: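 C57 black 6 mice were pretreated with vehicle or a compound nanosuspension in 0.5% methyl-cellulose/0.2% tween-80 over a dose range, 1 h before R848 stimulation. Blood was sampled 1 h post-R848, and IL-6 and TNFα levels were compared with vehicle-treated, R848-stimulated mice.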

[30] = Protein binding in human plasma at 5 uM incubated for 6 hrs by red equilibrium dialysis based LC-MS/MS analysis; assay type: ADME, cell-free
[31] = Protein binding in mouse plasma at 5 uM incubated for 6 hrs by red equilibrium dialysis based LC-MS/MS analysis; assay type: ADME, cell-free; settings: read-out: PPB (converted)
[32] = Clearance in mouse plasma at 1 mg/kg, iv or po; assay type: ADME, organism-based
[33] = Protein binding in cynomolgus monkey plasma at 5 uM incubated for 6 hrs by red equilibrium dialysis based LC-MS/MS analysis; assay type: ADME, cell-free, Macaca fascicularis; settings: read-out: PPB (converted)
Mus musculus [34] = assay: In vivo inhibition of IRAK4 in R848-induced po dosed C57BL/6 mouse assessed as inhibition of IL-6 secretion administered as nanosuspension at 1 hr prior to R848 challenge and measured after 1 hr by ELISA; assay type: functional, organism-based; how it was run: as §3
Mus musculus [35] = assay: In vivo inhibition of IRAK4 in R848-induced po dosed C57BL/6 mouse assessed as inhibition of IFN alpha secretion administered as nanosuspension at 1 hr prior to R848 challenge and measured after 1 hr by ELISA; assay type: functional, organism-based; how it was run: as §3
[36] = Half life in rat at 1 mg/kg, iv or po; assay type: ADME, organism-based; settings: in vivo
[37] = Oral bioavailability in dog at 1 mg/kg; assay type: ADME, organism-based, Canis lupus familiaris; settings: in vivo

CC(C)(O)[C@H](F)CN1Cc2cc(NC(=O)c3cnn4cccnc34)c(N3CCOCC3)cc2C1=O
fraction unbound at 6 h, 5 µM [1]: 0.224 | AUC(0-inf) [2]: 3.1 µM·h | clearance [3]: 15.8 mL/min/kg | Activity (Mus musculus [4]): -12% | half-life [5]: 1.9 h | Activity (Mus musculus [6]): -45% | Ki [7]: 1.4 nM | AUC(0-inf) [8]: 3.8 µM·h | half-life [9]: 5.4 h | clearance [10]: 11.3 mL/min/kg | Vd [11]: 3.7 L/kg | AUC(0-inf) [12]: 1.2 µM·h | bioavailability [13]: 31% | Activity (Mus musculus [14]): -53% | bioavailability [15]: 34% | inhibition (Mus musculus [16]): Dose-dependent effect | AUC(0-inf) [17]: 2.2 µM·h | half-life [18]: 4.1 h | Vd [19]: 0.95 L/kg | Vd [20]: 3.7 L/kg | bioavailability [21]: 47% | IC50 [22]: 190 nM | Vd [23]: 2.2 L/kg | fraction unbound at 6 h, 5 µM [24]: 0.086 | Activity (Mus musculus [25]): -24% | clearance [26]: 9.2 mL/min/kg | Papp A→B at 10 µM [27]: 9.1 to 9.2 ×10⁻⁶ cm/s | inhibition (Mus musculus [28]): Active | Activity (Mus musculus [29]): -64% | PPB [30]: 72.4% | fraction unbound at 6 h, 5 µM [31]: 0.058 | clearance [32]: 29 mL/min/kg | fraction unbound at 6 h, 5 µM [33]: 0.332 | inhibition (Mus musculus [34]): Dose-dependent effect | inhibition (Mus musculus [35]): Dose-dependent effect | half-life [36]: 1.6 h | bioavailability [37]: 109%

Source: ChEMBL document CHEMBL4342485, “Discovery of Potent Benzolactam IRAK4 Inhibitors with Robust in Vivo Activity” (ACS Med Chem Lett, 2020)
